In the EternaBench riboswitch data:

Assays:
MS2 coat protein [1] = assay: apparent Kd, MS2 coat protein; higher = weaker binding; RNA-MaP array
In short: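 For each design, the apparent Kd is the median of binding-curve fits across its clusters. Designs measured on fewer than 10 clusters were dropped. The RNAs were transcribed from sequenced DNA templates on an Illumina sequencing chip and incubated at room temperature, with or without input ligand, with fluorescently labeled MS2 coat protein at 1.5 nM to 3 μM.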

MS2 coat protein [2] = assay: apparent Kd, MS2 coat protein; higher = weaker binding; RNA-MaP array; FMN 200 µM where present
In short: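 Stalled E. coli RNA polymerase transcribed the designs on Illumina sequencing-chip clusters. SNAP-549-labelled MS2 coat protein was titrated from 0.7 or 1.5 nM, doubling to 3 µM, without and then with constant ligand, in 100 mM Tris-HCl pH 7.5, 80 mM KCl, 4 mM MgCl2, BSA, DTT, yeast tRNA and Tween-20. Per-cluster binding curves were fitted to green signal normalised to red-channel RNA signal and control-cluster median Fmax. The apparent Kd is the median of the filtered fits.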

[3] = designed as: OFF switch for flavin mononucleotide, no ligand
[4] = ligand present: flavin mononucleotide, designed as: OFF switch for flavin mononucleotide
[5] = designed as: ON switch for flavin mononucleotide, no ligand
[6] = ligand present: flavin mononucleotide, designed as: ON switch for flavin mononucleotide

Sequence | apparent Kd (MS2 coat protein [2]; [3]) [nM] | apparent Kd (MS2 coat protein [2]; [4]) [nM] | other results
AUCAUGUAAGGAUAUGCCGAACCUGUUUUGUCGCGGUUAAAGCAGAAGGUACAUGAGGAUCACCCAUGUUAAAU | – | – | apparent Kd (MS2 coat protein [1]; [3]): 56.2 nM; apparent Kd (MS2 coat protein [1]; [4]): 54.4 nM
UGAGUAAGCGAGGAUAUUGGGCGCGUACGUGGUCAAGAAGGCGCAACAUGAGGAUCACCCAUGUGCUUCUCUUG | – | – | apparent Kd (MS2 coat protein [1]; [3]): 15.7 nM; apparent Kd (MS2 coat protein [1]; [4]): 29.2 nM
CGUAUUGCUCGUUAGGAUAUCCAAUCUGAAACAUGAGGAUCACCCAUGUAGCCAGCAUCACAUGAGGAGAAGGAACAAGAUAAACG | – | – | apparent Kd (MS2 coat protein [1]; [5]): 16.6 nM; apparent Kd (MS2 coat protein [1]; [6]): 8.89 nM
UGGUAGCCACACUUCAAACAUCGACAAGAUACCAGUUAAUCAACGAACCCUUGGCAGCUUCGUACAUGAGGAUCACCCAUGUGGA | – | – | apparent Kd (MS2 coat protein [1]; designed as: OFF switch for theophylline, no ligand): 18.2 nM; apparent Kd (MS2 coat protein [1]; ligand present: theophylline, designed as: OFF switch for theophylline): 23 nM
GCAUAUCAGGGAGGAUAUGACAUGAGGAUCACCCAUGUAAUUAUGGCUCUGUCAGAAGGCCCAUCGUCACUAUAGUGACGAGAC | 370 | 139 | –
AAAAAGUCAGGAUAUGCUUAUAAUAAGAAAAUUAGAGAUAUGCAGAAGGGACAUGAGGAUCACCCAUGUAAAAA | 35.3 | 37.8 | –
AGAUGACAAUGUCAUCUUCGACGGACAUGAGGAUCACCCAUGUAGGAUAUGCUACUCAAAGAGUAGCAGAAGGACAUGUGUCUU | 22.2 | 74.8 | –
AGCUAGUCAGGAUAUACAAACAUGUCGAGAGACGUGAAGGGACAUGAGGAUCACCCAUGUAGAAGGGACUAGCA | 59 | 234 | –
CCAGGCGUAUAGGAUAUACGUGUCGAGUUCGCUGUAGAAGGAUACACAUGAGGAUCACCCAUGUUUGCCAGUGG | 24.5 | 21.2 | –
UAUAUAUAGUAAGGAUAUGUAUAUAAUUUAUAAACAGAAGGUACUGACAUGAGGAUCACCCAUGUUUUAGUGUGGGCAUGUAGA | 72.8 | 141 | –
ACAUGAGGAUCACCCAUGUGAAAAGAAUGGCUGACACAGAGAUAGGAUAUAUGUGCAUAUCUAACGUAGAAGGGUCAUGACUGG | 33.3 | 36.4 | –
AAAUUUUGUCAAGGAUAUGUAUAAAAGAGUUGAAAACAUGAGGAUCACCCAUGUAUAUGGUGGGAACAGAAGGUGAAUAAGUAA | 190 | 182 | –
UCGGCGCGAGGAUAUGCGGUUCCUCCCUAGGGCCGGAGCGUACAUGAGGAUCACCCAUGUAGAAGGCGCGCCGC | 12.3 | 15 | –
GUAGGCGACCAGAAGGGUGACAUGAGGAUCACCCAUGUAGAUGUGUUCCCGCUUGGGAGCCGUCCACAGGAUAUGGUUGGUUAU | – | – | apparent Kd (MS2 coat protein [2]; [5]): 49.9 nM; apparent Kd (MS2 coat protein [2]; [6]): 74.5 nM
CAAUUGGCACAGAAGGGUGACAUGAGGAUCACCCAUGUAGCGUGGCACUCAGGAGAAGCCACGCCACAGGAUAUGUGCCGGCAC | – | – | apparent Kd (MS2 coat protein [2]; [5]): 73.6 nM; apparent Kd (MS2 coat protein [2]; [6]): 37.1 nM
CAGGGAACAGGAUAUACAUGAGGAUCACCCAUGUGUUCCAGCUAGGAAACUAGCAAAUGUAGAAGGGUUCCCUG | 174 | 922 | –
ACAUGAGGAUCACCCAUGUUCGUUGAAGAAGGUACCAUUUACUUUAGUAGUAUUAAUUUAUUUGGUAAGGAUAUUCUCAUAAUU | – | – | apparent Kd (MS2 coat protein [2]; [5]): 15.9 nM; apparent Kd (MS2 coat protein [2]; [6]): 7.75 nM
CGCACUGAUAGAGGAUAUGUUUUACAUGAGGAUCACCCAUGUGUACAUGGAUUAAUAUAUAAGUAACAGAAGGCUAUUUGUGCG | 18.9 | 15.1 | –
GGAUAGGACAGAGGAUAUACGUGCUAGAGAUACUAGCAAAAUUUCCUCACAUGAGGAUCACCCAUGUAGAAGGCUGUCCUAUCA | 16.7 | 380 | –
AUCAGCUCGUGAGGAUAUACAACACUGCUUCGGCAGUGUAUUAAGAUCACAUGAGGAUCACCCAUGUAGAAGGCACGAGCUGAU | 13.5 | 278 | –
GGUCGGCGAGGAUAUACAUGAGGAUCACCCAUGUGAUAGAUUGCACGCGUACGUGUAUGUAGAAGGCGCUGACG | 21.8 | 200 | –
CUUGUUUAAGUGAGGAUAUACUGUUAGUAAUGAUUGUAGAAGGUACAUGAGGAUCACCCAUGUUUAUUUAUAUU | 17.8 | 16.7 | –
UUAAUCUAUACAGGAUAUCCAUACGCUGCAUACGGAGAAGGGUAACAAUCAUGAGGACAUGAGGAUCACCCAUGUUGUGACCAU | – | – | apparent Kd (MS2 coat protein [2]; [5]): 198 nM; apparent Kd (MS2 coat protein [2]; [6]): 97.1 nM
CUAGAUAUGUAAGGAUAUAUAGUGGAAUACACUAUAGAAGGUAUGUGAGAACAUGAGGAUCACCCAUGUCAUUGGAUAUCUAGA | – | – | apparent Kd (MS2 coat protein [2]; [5]): 33.7 nM; apparent Kd (MS2 coat protein [2]; [6]): 37.6 nM
GCACUGGAUGUAGGAUAUCAGGACGAUAAGUCCUGAGAAGGACAUGAGGAUCACCCAUGUCUCAAGAAACCAGUGCAUAAUAUA | 13 | 15.9 | –
AGGGAGUUAGGAUAUGCUGCUCGUCACUUGCGUGAUGAGUAGCAGAAGGAACAUGAGGAUCACCCAUGUAAAAA | 31.2 | 30.3 | –
UGAGCUUCAGGAUAUAUAUGGCGACCGUGAGGUCGAAGGUUACAUGAGGAUCACCCAUGUAGAAGGGAAGUUCU | 34.5 | 187 | –

Sequence | apparent Kd (MS2 coat protein [2]; [3]) [nM] | apparent Kd (MS2 coat protein [2]; [4]) [nM] | other results
AGUAUCACAGGAUAUACAUGAGUGAAAAAAGUAAAUCCACUACAUGAGGAUCACCCAUGUAGAAGGGUGAUACA | 65.7 | 57.9 | –
GCUCUUGUCAAGAAGGGCUCGCGGUACGCUGCAGCAGGAUAUUGACAUGAGGAUCACCCAUGUCGACCGGAACAUCUUUGAGGG | 13.3 | 134 | –
GGUACUCAAAGAGUACUUGGUCGAACAUGAGGAUCACCCAUGUAGGAUAUGCGAAGCAAGAAGUAGCAGAAGGGCGUGUGCAGC | 12.8 | 11.6 | –
UGCAUGUUAGGAUAUGUUGUUGCGGGCGUACGCUCUCGACCACAGAAGGAACAUGAGGAUCACCCAUGUACCUC | 20.3 | 88.8 | –
UCAGUAGAGUCAGGAUAUACGAAAGAAGAUCCUUACAUGAGGAUCACCCAUGUAGAAGGGACUCUACUGUAAGUCGGAAACGAC | 129 | 192 | –
UGGAUAGGAAAAUUUGUCCAUUGUACAGAAGGCCAACAUGAGGAUCACCCAUGUAAGAAAAGGAUGGAGGAUAUGUAUAGGGCC | – | – | apparent Kd (MS2 coat protein [2]; [5]): 64.5 nM; apparent Kd (MS2 coat protein [2]; [6]): 20.9 nM
UCGGCGCGAGGAUAUGCGGUUCCUUCUUCGGGCCGGAGCGUACAUGAGGAUCACCCAUGUAGAAGGCGCGCCGC | 13.6 | 15.3 | –
UUGGUAUUUGUAGGAUAUCUGUCGCCACCGUGUGGAGAAGGACGAACAUGAGGAUCACCCAUGUAUCAUGGUGUGGGCUUUGCU | 302 | 317 | –
UUGGACGUCGUAGGAUAUGUAGGAUAUUCUUACAUGAGGAUCACCCAUGUUGACAUGGAAGAAGGACAGAAGGACGAUGUCCAU | – | – | apparent Kd (MS2 coat protein [2]; [5]): 56.7 nM; apparent Kd (MS2 coat protein [2]; [6]): 7.2 nM
AAAAUGUGAGGAUAUCACGGAGCUCCGCGUGACGGAGCUCCUGAGAAGGCACAUGAGGAUCACCCAUGUCCUGU | 51.3 | 316 | –
UGGUACUAGGGAGGAUAUGGGAAGUUACAUGAGGAUCACCCAUGUUUAAGAAUGCCGAGAGGCAACUAGAAGGCCCUAGUACCU | – | – | apparent Kd (MS2 coat protein [2]; [5]): 31.6 nM; apparent Kd (MS2 coat protein [2]; [6]): 6.24 nM
CUUUUGUGAGGAUAUCAGUAUUAAAUAAAUAAAAUUACUACUGAGAAGGCACAUGAGGAUCACCCAUGUUCCUC | 33.4 | 201 | –
UUUUACUGAGGAUAUACAUUUUUUUAUUUAUUUAUAAUAUUACAUGAGGAUCACCCAUGUAGAAGGCAGAUUUU | 27.4 | 24.4 | –
AGCGAGAUAGGCAAGGAUAUGCUGGGUUUCACAUGAGGAUCACCCAUGUCAUAGGUAAUGUCCGAGCAGAAGGUGCAUUCUCUUU | – | – | apparent Kd (MS2 coat protein [2]; [5]): 171 nM; apparent Kd (MS2 coat protein [2]; [6]): 21.7 nM
UGUCGGAGCAGAGGAUAUUACAUGAGGAUCACCCAUGUAUGAACCAAUAGCUGGAAACAUCAAUGUAAGAAGGCUGCUCCGACA | 10.2 | 72.5 | –
GGAAGACAAAGUCUUCCUAUUCGAACAUGAGGAUCACCCAUGUAGGAUAUGCUACUCAAAGAGUAGCAGAAGGACAUGUGCUUU | 34.8 | 160 | –
AUGACAUGCAGAGCGCAACGGCGUACAUGAGGAUCACCCAUGUAGGAUAUACUACACAAAGUGUAGUAGAAGGACAUGCGACGG | 30.8 | 50.8 | –
GUCAGCUCGUGAGGAUAUACGACACUGCUUCGGCAGUGUAUUAAGAUCACAUGAGGAUCACCCAUGUAGAAGGCACGAGCUGAU | 8.64 | 145 | –
GUAUGUUAUGAGGAUAUCGGUGAACAUACACAUCGAGAAGGCAUGACAUGAGGAUCACCCAUGUCAAGGAUGAC | 27.4 | 57.8 | –
AGUCGGAGCAGAGGAUAUAUACAUGAGGAUCACCCAUGUAAAUGAAUAAGCUGGAAACAGCAAGUAUAGAAGGCUGCUCCGACA | 14.5 | 16.2 | –
CAGCAAUGUAAGAAGGCUGCUCCGAUAAGGAGCAGAGGAUAUUACAUGAGGAUCACCCAUGUAUGAACCAAUAGCUGAAAUAAA | 8.78 | 94.2 | –
UAUAUAUAGUAAGGAUAUGUAUAUGUUUUAUAAACAGAAGGUACUGACAUGAGGAUCACCCAUGUUUUAGUGUGGGCAUGUAGA | 58.4 | 92 | –
GGGCAAUUAGGAUAUACAUGAGGAUCACCCAUGUGGAAGCCCGGACAGGUAAUCCACUGUAGAAGGGAUUGCCA | 12 | 13.3 | –
UUAUACGUUGAGGAUAUGUCAGUUAGUAUAUUUACAGAAGGCGAUACAUGAGGAUCACCCAUGUUUAUGGGCAU | 213 | 149 | –
GGAUGACAAAGUCAUCCUUAACGAACAUGAGGAUCACCCAUGUAGGAUAUGCUACUCAAAGAGUAGCAGAAGGACAUGUGCCUU | 35 | 242 | –
CCUCUACAUGAGGAUCACCCAUGUGAGGAUAUCAAAGCCAGAGCGGAUCUCUGGUCCAUGAGAAGGUGCAUGGU | 20.4 | 89.6 | –
